ChEMBL document CHEMBL4325878, “SAR of a new antischistosomal urea carboxylic acid” (Bioorg Med Chem Lett, 2018)
≈ marks a conversion by molar mass, not a printed value. Calls of active or inactive are those of the source. The rule behind the calls is not given here.

Legend:
Schistosoma mansoni [1] = experiment: Antischistosomal activity against adult stage of Schistosoma mansoni infected in NMRI nude mouse administered as single oral dose on day 49 of post infection; type: functional; conditions: 1176 h
L6 = experiment: Cytotoxicity against rat L6 cells up to 200 uM; type: cell-based
How it was run: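 Growth inhibition of rat L6 myoblasts was used as the host-cell cytotoxicity measure, testing compound at concentrations up to 200 μM.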

Schistosoma mansoni [2] = experiment: Antischistosomal activity against adult stage of Schistosoma mansoni cercariae at 10 uM after 72 hrs by microscopic analysis; type: functional, organism-based
How it was run: (§1)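 Newly transformed schistosomula and cultured adult S. mansoni were exposed in vitro to compound at 10 μM.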

Schistosoma mansoni [3] = experiment: Antischistosomal activity against Schistosoma mansoni cercariae infected in NMRI mouse assessed as worm burden reduction at 100 mg/kg, po administered as single dose on day 49 of post infection and measured on day 21 of post treatment relative to control; type: functional; design: scale not given: the % may be the effect or the level left
How it was run: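 Single 100 mg/kg oral dose given to S. mansoni-infected mice; in vivo activity read as worm burden reduction versus an untreated control group, with statistical comparison to control.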

[4] = Kinetic solubility of compound in 0.01 M HCL at 10 mg/ml at pH 2 by nephelometry; type: physicochemical; conditions: read-out: Kinetic_solubility
How it was run: (§2)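 DMSO solutions of compound spiked into pH 6.5 phosphate buffer or 0.01 M HCl (approx. pH 2.0); nephelometry read-out, reported as a solubility concentration range.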

[5] = Intrinsic clearance in human liver microsomes assessed per mg protein after 60 mins in presence of NADPH; type: ADME, Microsome; conditions: 1 h
How it was run: (§3)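 In vitro intrinsic clearance determined in human and in mouse liver microsomes. Control incubations run without NADPH co-factor; parameters were not derived where compound was lost in those co-factor-free controls.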

[6] = Intrinsic clearance in mouse liver microsomes assessed per mg protein after 60 mins in presence of NADPH; type: ADME, Microsome; conditions: 1 h; how it was run: as §3
[7] = Kinetic solubility of compound in pH 6.5 phosphate buffer at 10 mg/ml by nephelometry; type: physicochemical; conditions: read-out: Kinetic_solubility; how it was run: as §2
Schistosoma mansoni [8] = experiment: Antischistosomal activity against newly transformed Schistosoma mansoni cercariae at 10 uM after 72 hrs by microscopic analysis; type: functional, organism-based; how it was run: as §1
Schistosoma mansoni [9] = experiment: Antischistosomal activity against adult stage of Schistosoma mansoni cercariae after 72 hrs by microscopic analysis; type: functional

solubility kinetic [4] [µg/mL]	microsomal intrinsic clearance [5] [µL/min]	microsomal intrinsic clearance [6] [µL/min]	solubility kinetic [7] [µg/mL]	SMILES	ED50 (Schistosoma mansoni [1]) [mg/kg]	Activity (L6)	Activity (Schistosoma mansoni [2])	Activity (Schistosoma mansoni [3]) [%]	Activity (Schistosoma mansoni [8])	LC50 (Schistosoma mansoni [9]) [nM]
50 to 100 (≈ 163 to 325 µM)	19	18	50 to 100 (≈ 163 to 325 µM)	CC(C)(NC(=O)Nc1ccc(F)c(C(F)(F)F)c1)C(N)=O		Non-Toxic	inactive	38	inactive	
3.1 to 6.3 (≈ 9.22 to 18.7 µM)			3.1 to 6.3 (≈ 9.22 to 18.7 µM)	CCOC(=O)C(C)(C)NC(=O)Nc1ccc(F)c(C(F)(F)F)c1		Non-Toxic	inactive	70	inactive	
25 to 50 (≈ 81.1 to 162 µM)	< 7	< 7	> 100	CC(C)(NC(=O)Nc1ccc(F)c(C(F)(F)F)c1)C(=O)O			inactive		inactive	
> 100	< 7	< 7	> 100	O=C(O)CNC(=O)Nc1ccc(F)c(C(F)(F)F)c1		Non-Toxic	inactive	49	inactive	
25 to 50 (≈ 81.4 to 163 µM)	< 7	< 7	25 to 50 (≈ 81.4 to 163 µM)	CC(C)(CC(=O)Nc1ccc(F)c(C(F)(F)F)c1)C(=O)O		Non-Toxic	inactive	42	inactive	

The remaining lines, values behind:

SMILES	solubility kinetic [4] [µg/mL]	microsomal intrinsic clearance [5] [µL/min]	microsomal intrinsic clearance [6] [µL/min]	solubility kinetic [7] [µg/mL]	ED50 (Schistosoma mansoni [1]) [mg/kg]	Activity (L6)	Activity (Schistosoma mansoni [2])	Activity (Schistosoma mansoni [3]) [%]	Activity (Schistosoma mansoni [8])	LC50 (Schistosoma mansoni [9]) [nM]
CC1(C)NC(=O)N(c2ccc(F)c(C(F)(F)F)c2)C1=O					172					
CC(C)(C(=O)O)n1c(=O)[nH]c2cc(C(F)(F)F)c(F)cc21	50 to 100 (≈ 163 to 327 µM)	< 7	< 7	> 100		Non-Toxic	inactive	0	inactive	
O=C(C1CCCCC1)N1CC(=O)N2CCc3ccccc3C2C1 (stereo not given) [PRAZIQUANTEL]								15		77
CC(C)(NC(=O)Nc1ccccc1)C(=O)O	> 100	< 7	< 7	50 to 100 (≈ 225 to 450 µM)		Non-Toxic	inactive	20	inactive	
CC(C)(NC(=O)Cc1ccc(F)c(C(F)(F)F)c1)C(=O)O	50 to 100 (≈ 163 to 325 µM)	< 7	< 7	25 to 50 (≈ 81.4 to 163 µM)		Non-Toxic	inactive	0	inactive	
CC(C)(C(=O)O)N1CCCN(c2ccc(F)c(C(F)(F)F)c2)C1=O	> 100	< 7	< 7	> 100		Non-Toxic	inactive	14	inactive	
CC(C)(C(=O)O)N1Cc2cc(F)c(C(F)(F)F)cc2NC1=O	50 to 100 (≈ 156 to 312 µM)	< 7	< 7	> 100		Non-Toxic	inactive	0	inactive	
O=C(Nc1ccc(F)c(C(F)(F)F)c1)NC1(C(=O)O)CC1	> 100	< 7	< 7	> 100		Non-Toxic	inactive	4	inactive	
O=C(Nc1ccc(F)c(C(F)(F)F)c1)NC1(C(=O)O)CCC1	50 to 100 (≈ 156 to 312 µM)	7	< 7	> 100		Non-Toxic	inactive	21	inactive	
